According to ChEMBL document CHEMBL4152266, “Insight into structural requirements for selective and/or dual CXCR3 and CXCR4 allosteric modulators” (Eur J Med Chem, 2018):
Active and inactive are the calls of the source. The rule behind the calls is not given here.

Tests used:
[1] = target: T1, C-X-C chemokine receptor type 3 (Homo sapiens) (UniProt P49682); test: Agonist activity at PK1-tagged CXCR3 (unknown origin) expressed in HEK293T cells co-expressing beta-arrestin/beta-Gal enzyme chimera assessed as beta-arrestin recruitment at 10 uM after 4 hrs by chemiluminescence based beta-galactosidase reporter gene assay; format: functional, cell-based
T1 sequence (whole entry): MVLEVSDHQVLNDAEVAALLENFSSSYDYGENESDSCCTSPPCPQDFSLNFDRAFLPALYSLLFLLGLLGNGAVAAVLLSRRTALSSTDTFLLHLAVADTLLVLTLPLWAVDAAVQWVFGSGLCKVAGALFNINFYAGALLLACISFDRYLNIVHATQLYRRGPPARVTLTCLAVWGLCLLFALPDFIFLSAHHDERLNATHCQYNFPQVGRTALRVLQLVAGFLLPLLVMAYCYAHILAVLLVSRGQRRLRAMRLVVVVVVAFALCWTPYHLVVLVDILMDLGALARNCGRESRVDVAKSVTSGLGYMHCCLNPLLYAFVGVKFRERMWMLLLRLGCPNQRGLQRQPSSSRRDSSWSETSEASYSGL
Outline: (§1)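 PathHunter β-arrestin 2 recruitment at CXCR3 by β-gal fragment complementation, chemiluminescent read-out, compounds at 10 µM. Inhibition mode is scaled between CXCL11 50 nM (100%) and (±)-NBI-74330 10 µM (full inhibition). Agonism tested without chemokine. Mean ± S.E.M., three experiments in triplicate.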

[2] = target: T1, C-X-C chemokine receptor type 3 (Homo sapiens); test: Negative allosteric modulation of CXCR3 (unknown origin) expressed in HEK293T cells assessed as inhibition of CXCL11-induced reduction in forskolin-mediated cAMP accumulation at 10 uM after 20 mins by BRET assay relative to control; format: functional, cell-based
Outline: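 CXCR3 antagonism in whole-cell BRET cAMP assay, compounds at 10 µM. NetBRET signal expressed as percent, scaled between CXCL11 50 nM (100%) and cRAMX3 10 µM (0%). Mean ± S.E.M. of three experiments in triplicate.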

[3] = target: T1, C-X-C chemokine receptor type 3 (Homo sapiens); test: Agonist activity at CXCR3 (unknown origin) expressed in HEK293T cells assessed as inhibition of forskolin-mediated cAMP accumulation at 10 uM after 20 mins by BRET assay; format: functional, cell-based
[4] = target: T2, C-X-C chemokine receptor type 4 (Homo sapiens, UniProt P61073); test: Agonist activity at CXCR4 (unknown origin) expressed in HEK293T cells assessed as inhibition of forskolin-mediated cAMP accumulation at 10 uM after 20 mins by BRET assay; format: functional, cell-based
Outline: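 Agonism screen in BRET-based cAMP assay, compounds at 10 µM applied without chemokine. For CXCR4, CXCL12 at 20 nM serves as positive control. Mean of three experiments, each in triplicate.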

[5] = target: T2, C-X-C chemokine receptor type 4; test: Negative allosteric modulation of CXCR4 (unknown origin) expressed in HEK293T cells assessed as inhibition of CXCL12-induced reduction in forskolin-mediated cAMP accumulation after 20 mins by BRET assay; format: functional, cell-based
Outline: (§2)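 Dose-response in CXCR4 BRET cAMP assay with CXCL12 at 20 nM, IT1t as reference. Analysis uses ternary complex allosteric model; where signal-to-noise was poor, nonlinear regression with Hill slope fixed at 1 gave approximate pEC50. Three experiments in triplicate.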

[6] = target: T1, C-X-C chemokine receptor type 3 (Homo sapiens); test: (§3) Positive allosteric modulation of PK1-tagged CXCR3 (unknown origin) expressed in HEK293T cells co-expressing beta-arrestin/beta-Gal enzyme chimera assessed as increase in CXCL11-induced beta-arrestin recruitment at 10 uM after 4 hrs by chemiluminescence based beta-galactosidase reporter gene assay; format: functional, cell-based; outline: as §1
[7] = target: T1, C-X-C chemokine receptor type 3 (Homo sapiens); test: Negative allosteric modulation of CXCR3 in human PBMC assessed as inhibition of CXCL11-induced migration at 30 uM preincubated for 1 hr followed by CXCL11 addition measured after 3 hrs by flow cytometry based transwell assay relative to control; format: functional, cell-based
Outline: (§4)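 Human PBMCs, CXCR3 expression confirmed by flow cytometry, pre-treated with compound (30 or 150 µM) then allowed to migrate toward CXCL11 in a transwell. Cells in the lower chamber counted by flow cytometry (60 s counts). Mean ± SD of four independent experiments; unpaired t test.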

[8] = target: T1, C-X-C chemokine receptor type 3 (Homo sapiens); test: Negative allosteric modulation of CXCR3 in human PBMC assessed as inhibition of CXCL11-induced migration at 150 uM preincubated for 1 hr followed by CXCL11 addition measured after 3 hrs by flow cytometry based transwell assay relative to control; format: functional, cell-based; outline: as §4
[9] = target: T1, C-X-C chemokine receptor type 3 (Homo sapiens); test: as §3, with “Negative” for “Positive”, “inhibition of” for “increase in”, “assay relative to control” for “assay”; format: functional, cell-based; outline: as §1
[10] = target: T1, C-X-C chemokine receptor type 3 (Homo sapiens); test: Negative allosteric modulation of CXCR3 (unknown origin) expressed in HEK293T cells assessed as inhibition of CXCL11-induced reduction in forskolin-mediated cAMP accumulation after 20 mins by BRET assay; format: functional, cell-based
Outline: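 CXCR3 dose-response in BRET cAMP assay against CXCL11 at 50 nM, cRAMX3 as reference. Data fitted with a ternary complex allosteric model to give pKB and cooperativity α. Mean ± S.E.M., three experiments in triplicate.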

[11] = target: T2, C-X-C chemokine receptor type 4; test: Agonist activity at CXCR4 (unknown origin) expressed in HEK293T cells assessed as inhibition of forskolin-mediated cAMP accumulation after 20 mins by BRET assay; format: functional, cell-based; outline: as §2
[12] = target: T2, C-X-C chemokine receptor type 4; test: Negative allosteric modulation of CXCR4 (unknown origin) expressed in HEK293T cells assessed as inhibition of CXCL12-induced reduction in forskolin-mediated cAMP accumulation at 10 uM after 20 mins by BRET assay relative to control; format: functional, cell-based
Outline: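 CXCR4 antagonism in BRET cAMP assay, compounds at 10 µM. NetBRET expressed as percent, scaled between CXCL12 20 nM (100%) and IT1t 10 µM (0%). Mean ± S.E.M. of three experiments in triplicate.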

[13] = target: T2, C-X-C chemokine receptor type 4; test: Negative allosteric modulation of CXCR4 in human CD4+ T cells assessed as inhibition of CXCL12-induced migration at 150 uM preincubated for 1 hr followed by CXCL12 addition measured after 3 hrs by flow cytometry based transwell assay relative to control; format: functional, cell-based
Outline: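 Isolated human CD4+ T cells, CXCR4 expression checked by flow cytometry, pre-treated with compound at 150 µM, then transwell migration toward CXCL12. Migrated cells in the lower chamber counted by flow cytometry over 60 s. Mean ± SD of four independent experiments; unpaired t test.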

[14] = target: T2, C-X-C chemokine receptor type 4; test: Positive allosteric modulation of CXCR4 (unknown origin) expressed in HEK293T cells assessed as increase in CXCL12-induced reduction in forskolin-mediated cAMP accumulation at 10 uM after 20 mins by BRET assay relative to control; format: functional, cell-based; set-up: scale not given: the % may be the effect or the level left
[15] = target: T1, C-X-C chemokine receptor type 3 (Homo sapiens); test: Negative allosteric modulation of CXCR3 (unknown origin) expressed in HEK293 cell membranes assessed as inhibition of CXCL11-induced [35S]GTPgammaS binding preincubated for 30 mins followed by [35S]GTPgammaS addition measured after 30 mins; format: functional
[16] = target: T2, C-X-C chemokine receptor type 4; test: Negative allosteric modulation of CXCR4 (unknown origin) expressed in HEK293 cell membranes assessed as inhibition of CXCL12-induced [35S]GTPgammaS binding preincubated for 30 mins followed by [35S]GTPgammaS addition measured after 30 mins; format: functional

T2 sequence (P61073 whole entry): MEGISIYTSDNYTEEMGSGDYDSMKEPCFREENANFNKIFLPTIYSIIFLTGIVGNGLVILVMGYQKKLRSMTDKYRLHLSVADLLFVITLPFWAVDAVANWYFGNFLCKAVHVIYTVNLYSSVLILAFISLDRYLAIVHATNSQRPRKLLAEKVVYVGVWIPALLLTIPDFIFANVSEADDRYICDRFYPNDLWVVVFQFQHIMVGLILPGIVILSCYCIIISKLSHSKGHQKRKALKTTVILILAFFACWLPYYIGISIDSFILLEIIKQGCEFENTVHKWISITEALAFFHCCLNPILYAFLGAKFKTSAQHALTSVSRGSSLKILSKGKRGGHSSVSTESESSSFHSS

Row | Structure (SMILES) | Activity [1] | inhibition [2] | inhibition [3] | pKb [5] | Activity [6] | inhibition [9] | inhibition [12] | further results
1 | O=C(NCCCNc1ccccc1)c1ccc(-n2cccn2)nc1 |  |  |  |  | inactive |  |  | inhibition [4]: Active; EC50 [11]: 9.55 µM
2 | CCOc1ccc(-n2c(C(C)N(Cc3cccnc3)C(=O)Cc3ccc(F)c(C(F)(F)F)c3)nc3ncccc3c2=O)cc1 (racemic) |  |  |  |  |  | 100% |  | 
3 | O=C(c1ccc(-n2cccn2)nc1)N1CCC(N(Cc2ccccc2)Cc2ccc(F)c(F)c2)CC1 | inactive |  | inactive |  |  | ≥ 20% |  | 
4 | O=C(c1ccc(-n2cccn2)nc1)N1CCC(N(Cc2ccccc2)Cc2ccccc2)CC1 | inactive |  | inactive |  |  | ≥ 20% |  | 
5 | CC1(C)CN2C(CS/C(=N\C3CCCCC3)NC3CCCCC3)=CSC2=N1 |  |  |  | 8.54 |  |  |  | Activity [14]: 100%
6 | CCN(CCCNC(=O)c1ccc(-n2cccn2)nc1)c1ccccc1 |  | inactive |  |  |  |  | inactive | pKb [15]: 8.82; pKb [16]: 8.72
7 | O=C(NCCCN(Cc1ccccc1)c1ccccc1)c1ccc(-n2cccn2)nc1 |  |  |  | 6.04 | inactive |  | > 50% | inhibition [13]: > 80%
8 | O=C(c1ccc(-n2cccn2)nc1)N1CCC(N(Cc2ccccc2)Cc2ccc(Cl)c(Cl)c2)CC1 | inactive | > 50% | inactive |  |  |  |  | inhibition [7]: > 10%; inhibition [8]: > 20%
9 | O=C(c1ccc(-n2cccn2)nc1)N1CCC(NCc2ccccc2)CC1 | inactive |  | inactive |  | inactive |  |  | Activity [14]: Active; inhibition [4]: Active; EC50 [11]: 5.89 µM
10 | CCOc1ccc(-n2c(C(C)N(CC3CCN(C)CC3)C(=O)Cc3ccc(F)c(C(F)(F)F)c3)nc3ncccc3c2=O)cc1 (stereo not given) |  | 100% |  |  |  |  |  | pKb [10]: 7.33
11 | O=C(NCCCN(CCc1ccccc1)c1ccccc1)c1ccc(-n2cccn2)nc1 |  |  |  | 6.13 | inactive |  | > 50% | inhibition [13]: > 80%
12 | COc1ccc(CN(Cc2ccccc2)C2CCN(C(=O)c3ccc(-n4cccn4)nc3)CC2)cc1 | inactive |  | inactive | 5.83 | inactive | ≥ 20% | > 50% | inhibition [13]: 100%
13 | O=C(NCCCNc1ccc(Cl)cc1)c1ccc(-n2cccn2)nc1 |  |  |  | 4.64 | inactive |  |  | inhibition [4]: Active

Now from value to compound, other results behind:

Row | Activity [1] | inhibition [2] | inhibition [3] | pKb [5] | Activity [6] | inhibition [9] | inhibition [12] | Structure (SMILES) | further results
14 | inactive | > 50% | inactive | 5.6 | inactive |  |  | O=C(NC1CCN(Cc2ccc(Cl)cc2)CC1)c1ccc(-n2cccn2)nc1 | inhibition [4]: Active; inhibition [7]: 80%; inhibition [8]: 80%
15 |  | > 60% |  |  |  | inactive |  | O=C(c1ccc(-n2cccn2)nc1)N1CCN(Cc2ccc(Cl)cc2)CC1 | pKb [10]: 6.35; inhibition [7]: > 10%; inhibition [8]: > 20%
16 |  | > 60% |  | 6.09 | inactive |  | > 50% | COc1ccc(CN2CCN(C(=O)c3ccc(-n4cccn4)nc3)CC2)cc1 | pKb [10]: 6.15; inhibition [7]: > 10%; inhibition [8]: > 20%; inhibition [13]: > 80%
17 |  |  |  | 6.5 | inactive |  | > 50% | O=C(c1ccc(-n2cccn2)nc1)N1CCN(Cc2ccc(Cl)c(Cl)c2)CC1 | inhibition [13]: > 80%
18 | inactive |  | inactive |  |  | ≥ 20% |  | O=C(c1ccc(-n2cccn2)nc1)N1CCC(N(Cc2ccccc2)Cc2ccc(Cl)cc2)CC1 | 
19 | inactive | > 50% | inactive |  |  |  |  | O=C(NC1CCN(Cc2ccc(F)c(F)c2)CC1)c1ccc(-n2cccn2)nc1 | inhibition [7]: > 10%; inhibition [8]: > 20%
